One experiment has as its system HEK-293T. Put plainly: Cytotoxicity against human HEK293T cells assessed as reduction in cell viability measured after 24 hrs by CellTiter-Glo luminescent assay. The class given is cell-based. In outline:
(§1)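 High-throughput viability screen of test agents across a panel of 22 cancerous and noncancerous human cell lines. Viability was read by CellTiter-Glo luminescence.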

Experiment [1] is described as follows: Inhibition of IKKalpha/IKKbeta in human HEK293T cells transfected with firefly luciferase gene assessed as inhibition of TNF-alpha-stimulated NF-kappaB signalling preincubated for 1 hr followed by TNF alpha stimulation measured after 3 hrs by luciferase reporter gene assay. The class given is cell-based. The conditions noted are these: HEK-293T. In a few lines: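 Commercial NF-κB-driven luciferase reporter assay in HEK 293T cells stimulated with TNFα. EC50 was derived from the luminescence readout.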

A further experiment concerns HCC1599. Put plainly: Cytotoxicity against human HCC1599 cells assessed as reduction in cell viability measured after 24 hrs by CellTiter-Glo luminescent assay. The class given is functional, cell-based. To be noted: HCC1599, 24 h. In a few lines:
as §1

The next experiment concerns SUD4. Put plainly: Cytotoxicity against human SU-DHL-4 cells assessed as reduction in cell viability measured after 24 hrs by CellTiter-Glo luminescent assay. It counts as functional, cell-based. To be noted: SU-DHL-4, 24 h. In a few lines:
as §1

For a further experiment, the system named is CA46. Put plainly: Cytotoxicity against human CA46 cells assessed as reduction in cell viability measured after 24 hrs by CellTiter-Glo luminescent assay. It counts as functional, cell-based. The conditions noted are these: CA46, 24 h. In outline:
as §1

Experiment [2] can be described thus: Cytotoxicity against human Hs888Lu cells assessed as reduction in cell viability measured after 24 hrs by CellTiter-Glo luminescent assay. The class given is cell-based. In outline: as §1
A further experiment deals with RCK8. Put plainly: Cytotoxicity against human RC-K8 cells assessed as reduction in cell viability measured after 24 hrs by CellTiter-Glo luminescent assay. It counts as functional, cell-based. To be noted: RCK8, 24 h. In outline: as §1
A short description of experiment [3]: Cytotoxicity against human Hs895SK cells assessed as reduction in cell viability measured after 24 hrs by CellTiter-Glo luminescent assay. It counts as cell-based. To be noted: Hs 895.Sk. In a few lines:
as §1

A further experiment relates to PSN1. In words: Cytotoxicity against human PSN1 cells assessed as reduction in cell viability measured after 24 hrs by CellTiter-Glo luminescent assay. To be noted: PSN1, 24 h. It counts as functional, cell-based. In outline:
as §1

Experiment [4] can be described thus: Cytotoxicity against human Hs895T cells assessed as reduction in cell viability measured after 24 hrs by CellTiter-Glo luminescent assay. The class given is functional, cell-based. In outline: as §1
The test system of a further experiment is Hs-578T. Put plainly: Cytotoxicity against human Hs-578T cells assessed as reduction in cell viability measured after 24 hrs by CellTiter-Glo luminescent assay. The class given is functional, cell-based. In a few lines: as §1
Experiment [5] is described as follows: Cytotoxicity against human Hs578Bst cells assessed as reduction in cell viability measured after 24 hrs by CellTiter-Glo luminescent assay. It counts as cell-based. In a few lines: as §1
Another experiment relates to NCI-H446. In words: Cytotoxicity against human NCI-H446 cells assessed as reduction in cell viability measured after 24 hrs by CellTiter-Glo luminescent assay. The class given is functional, cell-based. The conditions noted are these: NCI-H446, 24 h. In outline: as §1

SMILES strings stand for the structures.

For `C=C1C[C@]23C[C@@]1(O)CC[C@H]2c1ccc(O)c(C)c1[C@@H]3C(=O)OC`, the IC50 (in the experiment on HEK-293T; with HCC1599; with SUD4; with CA46; in experiment [2]; with RCK8) was > 10 µM each time. Also, the IC50 (in [3]; in the experiment on PSN1; in experiment [4]; in the experiment with Hs-578T; in experiment [5]; in the experiment with NCI-H446) was > 10 µM in each case. Further, the EC50 in experiment [1] was > 100 µM.
As for `C=C1[C@@H]2OC(=O)[C@H]3[C@@H]4[C@@]5(C)C(=O)C=C[C@@]4(OC5=O)[C@@H]4CC[C@]1(O)C[C@]234`, the IC50 (in the experiment with HEK-293T; in experiment [2]; in experiment [3]; in the experiment with PSN1; in experiment [4]; with Hs-578T) was > 10 µM throughout. Moreover, in experiment [5], the IC50 was > 10 µM. In addition, the EC50 in [1] turned out to be 57 µM; in the experiment with HCC1599 it was 5.5 µM; in the experiment on SUD4, 3 µM; in the experiment with CA46 it was 3.7 µM; in the experiment on RCK8 it was 4.3 µM; in the experiment with NCI-H446, 5.9 µM.
Consider `C=C1C[C@]23C[C@@]1(O)CC[C@H]2c1cc(Br)c(O/C=C/C(=O)OC)c(C)c1[C@@H]3C(=O)OC`, for which the IC50 (with HEK-293T; with HCC1599; with SUD4; in the experiment with CA46; in [2]; in the experiment with RCK8) was > 10 µM each time. Moreover, the 50% inhibitory concentration (IC50) (in [3]; in the experiment on PSN1; in experiment [4]; in the experiment on Hs-578T; in experiment [5]; with NCI-H446) was > 10 µM throughout. The EC50 in [1] is > 100 µM.
`COC(=O)[C@H]1c2c(cc3ccoc3c2C)[C@@H]2CC[C@@]3(C)C[C@]21CC3=O`: the IC50 (in the experiment with HEK-293T; in the experiment on HCC1599; in the experiment with SUD4; in the experiment on CA46; in experiment [2]; in the experiment with RCK8) was > 10 µM throughout. In addition, the IC50 (in experiment [3]; in the experiment on PSN1; in [4]; with Hs-578T; in [5]; with NCI-H446) was > 10 µM throughout. Besides, the EC50 in [1] is > 100 µM.
On to `C=C1[C@@H](O)[C@]23C[C@@]1(O)CC[C@H]2c1ccc(O)c(C)c1[C@@H]3C(=O)OC`, for which the half-inhibitory concentration (IC50) (in the experiment with HEK-293T; with HCC1599; with SUD4; in the experiment on CA46; in experiment [2]; in the experiment on RCK8) was > 10 µM throughout. Further, the IC50 (in experiment [3]; with PSN1; in [4]; in the experiment on Hs-578T; in experiment [5]; in the experiment on NCI-H446) was > 10 µM each time. In [1], the EC50 was > 100 µM.
For the compound `C=C1[C@@H]2OC(=O)[C@H]3c4c(C)cccc4[C@@H]4CC[C@]1(O)C[C@@]243`, the half-maximal inhibitory concentration (IC50) (with HEK-293T; in the experiment with HCC1599; in the experiment with SUD4; in the experiment on CA46; in experiment [2]; in the experiment with RCK8) was > 10 µM in each case. The IC50 (in [3]; in the experiment with PSN1; in experiment [4]; in the experiment with Hs-578T; in experiment [5]; with NCI-H446) was > 10 µM in each case. For the same compound, in experiment [1], the EC50 is > 100 µM.
On to `Cc1cccc2c1[C@H](C(=O)O)[C@@]13CC(=O)[C@@](C)(CC[C@H]21)C3`, for which the IC50 (in the experiment on HEK-293T; in the experiment with HCC1599; in the experiment on SUD4; with CA46; in experiment [2]; in the experiment with RCK8) was > 10 µM throughout. The IC50 (in experiment [3]; with PSN1; in [4]; in the experiment with Hs-578T; in experiment [5]; in the experiment with NCI-H446) was > 10 µM each time. Moreover, the EC50 in experiment [1] was > 100 µM.
Consider `C=C1C(=O)[C@@]2(C)CC[C@@H]3c4cccc(C)c4[C@H](C(=O)OC)[C@@]13C2`, for which the IC50 (with HEK-293T; in experiment [2]; with PSN1; in experiment [4]; in experiment [5]) was > 10 µM throughout. For the same compound, the EC50 in experiment [1] came out at 55 µM; with HCC1599 it was 1.1 µM; in the experiment on SUD4 it was 0.69 µM; in the experiment on CA46, 0.46 µM; in the experiment with RCK8, 1.9 µM; in experiment [3], 9.5 µM. Moreover, the EC50 in the experiment with Hs-578T came to 4.8 µM; with NCI-H446 it was 2.9 µM.
Turning to `C=C1C(=O)[C@]23C[C@@]1(O)CC[C@H]2[C@@]12C=CC(=O)[C@@](C)(C(=O)O1)[C@H]2[C@@H]3C(=O)OC`, the EC50 was 7.1 µM in the experiment on HEK-293T; 1.7 µM in experiment [1]; 0.83 µM in the experiment with HCC1599; < 0.04 µM in the experiment on SUD4; 0.88 µM in the experiment with CA46; 0.072 µM with RCK8. Moreover, the EC50 in the experiment with Hs-578T was 5.2 µM; in the experiment with NCI-H446, < 0.04 µM. In addition, the IC50 (in [2]; in [3]; in the experiment on PSN1; in experiment [4]; in experiment [5]) was > 10 µM in each case.
In the case of `COC(=O)[C@H]1c2c(ccc(O)c2C)[C@@H]2CC[C@@]3(C)C[C@]21CC3=O`, the concentration for half-maximal inhibition (IC50) (in the experiment with HEK-293T; with HCC1599; in the experiment with SUD4; in the experiment on CA46; in experiment [2]; in the experiment on RCK8) was > 10 µM in each case. Also, the IC50 (in experiment [3]; in the experiment on PSN1; in [4]; in the experiment on Hs-578T; in experiment [5]; in the experiment with NCI-H446) was > 10 µM in each case. Moreover, the EC50 in experiment [1] was > 100 µM.
As to `C=C1C[C@]23C[C@@]1(O)CC[C@H]2c1ccc(O/C=C/C(=O)OC)c(C)c1[C@@H]3C(=O)OC`, the IC50 (with HEK-293T; with HCC1599; in the experiment on SUD4; in the experiment with CA46; in experiment [2]; with RCK8) was > 10 µM throughout. Besides, the IC50 (in experiment [3]; with PSN1; in [4]; in the experiment on Hs-578T; in [5]; in the experiment on NCI-H446) was > 10 µM in each case. Moreover, in experiment [1], the EC50 was > 100 µM.
Turning to `C=C1C[C@]23C[C@@]1(O)CC[C@@H]2c1cccc(C)c1[C@@H]3C(=O)OC`, the IC50 (with HEK-293T; in the experiment on HCC1599; in the experiment with SUD4; in the experiment with CA46; in experiment [2]; in the experiment with RCK8) was > 10 µM in each case. The IC50 (in experiment [3]; in the experiment with PSN1; in [4]; in the experiment on Hs-578T; in [5]; in the experiment with NCI-H446) was > 10 µM in each case. Also, the EC50 in experiment [1] is > 100 µM.
With `C=C1C[C@]23C[C@@]1(O)CC[C@H]2c1cc2c(C(=O)O)coc2c(C)c1[C@@H]3C(=O)O`, the IC50 (in the experiment with HEK-293T; with HCC1599; in the experiment on SUD4; in the experiment on CA46; in [2]; in the experiment on RCK8) was > 10 µM throughout. The IC50 (in experiment [3]; with PSN1; in [4]; in the experiment with Hs-578T; in [5]; in the experiment with NCI-H446) was > 10 µM each time. The EC50 in experiment [1] was > 100 µM.
Take `C=C1C(=O)[C@@]2(C)CC[C@H]3c4cccc(C)c4[C@H](C(=O)OC)[C@@]13C2`: the EC50 worked out at 2.9 µM with HEK-293T; 22 µM in experiment [1]; 1.4 µM with HCC1599; 0.62 µM in the experiment with SUD4; 2.5 µM in the experiment with CA46; 0.97 µM with RCK8. In addition, the EC50 was 5.2 µM in the experiment with Hs-578T, 10 µM in experiment [5] and 2.1 µM in the experiment on NCI-H446. For the same compound, the IC50 (in [2]; in [3]; in the experiment with PSN1; in [4]) was > 10 µM in each case.

Source of the values: ChEMBL document CHEMBL4725436, “Gibberellin JRA-003: A Selective Inhibitor of Nuclear Translocation of IKKα” (ACS Med Chem Lett, 2020).
